According to ChEMBL document CHEMBL4229422, “Synthesis and pharmacological evaluation of pyrazolo[4,3-c]quinolinones as high affinity GABAA-R ligands and potential anxiolytics” (Bioorg Med Chem, 2018):
Active and inactive are the calls of the source. The calls are words filed in the database; no cut-off is given here.

target: not listed separately; test: Displacement of [3H]-FNZ from benzodiazepine binding site of GABAA receptor in bovine synaptosomal membranes after 1 hr by scintillation counting method; format: cell membranes, Bos taurus; conditions: not given

Row | IC50 [nM] | Ki [nM] | Compound
1 | 0.37 | 0.196 | Cc1ccc2[nH]cc3c(=O)n(-c4ccccc4F)nc-3c2c1
2 | 0.326 | 0.173 | COc1ccc(-n2nc3c4cc(Br)ccc4[nH]cc-3c2=O)cc1
3 | 0.542 | 0.288 | COc1ccc(-n2nc3c4cc(C)ccc4[nH]cc-3c2=O)cc1
4 | 1.47 | 0.78 | O=c1c2c[nH]c3ccc(Br)cc3c-2nn1-c1ccc(F)cc1
5 | 1.84 | 0.98 | COc1ccc2[nH]cc3c(=O)n(-c4ccc(F)cc4)nc-3c2c1
6 | 0.823 | 0.437 | O=c1c2c[nH]c3ccc(Br)cc3c-2nn1-c1ccccc1
7 | 1.5 | 0.797 | COc1ccc2[nH]cc3c(=O)n(-c4ccccc4F)nc-3c2c1
8 | 1.15 | 0.612 | Cc1ccc2[nH]cc3c(=O)n(-c4ccc(F)cc4)nc-3c2c1
9 | 0.589 | 0.313 | Cc1ccc2[nH]cc3c(=O)n(-c4ccccc4)nc-3c2c1

system: Rattus norvegicus; test: Anxiogenic activity in Wistar rat assessed as reduction in time spent on open arms at 0.25 to 0.5 mg/kg, ip administered 30 mins prior to testing measured for 5 mins by elevated plus-maze test; format: functional, organism-based; conditions: not given
Summary of the method: (§1)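 Adult male Wistar rats (65–75 days, 280–320 g), group-housed, 12 h light–dark, 21-22 °C, handled on four days beforehand. Doses of 0.25, 0.5, 1 and 3 mg/kg were dissolved in propylenglycol, diluted in aqueous 0.6 % v/v Tween 80 and given ip 30 min before the EPM. Vehicle controls received the same mixture. Behaviour was recorded 5 min as % time in open arms relative to open plus closed arms. About 7 rats per dose, mean ± S.E.M., ANOVA.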

Row | Compound | Activity
10 | O=c1c2c[nH]c3ccc(Br)cc3c-2nn1-c1ccccc1 | Active

system: Rattus norvegicus; test: Anxiogenic activity in Wistar rat assessed as reduction in time spent on open arms at 0.25 to 3 mg/kg, ip administered 30 mins prior to testing measured for 5 mins by elevated plus-maze test; format: functional, organism-based; conditions: not given; summary of the method: as §1

Row | Compound | Activity
11 | O=c1c2c[nH]c3ccc(Br)cc3c-2nn1-c1ccc(F)cc1 | Active

system: Rattus norvegicus; test: Toxicity in Wistar rat assessed as change in locomotor activity at 0.25 to 3 mg/kg, ip administered 30 mins; format: organism-based; conditions: in vivo, 0.5 h
Summary of the method: (§2)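 Locomotor or exploratory activity was scored as the number of closed-arm entries during the 5 min EPM session. Male Wistar rats (280–320 g) received 0.25–3 mg/kg ip 30 min beforehand, in propylenglycol diluted with 0.6 % v/v Tween 80. Vehicle-injected controls were included. About 7 rats per dose, ANOVA.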

Row | Compound | Activity
12 | COc1ccc(-n2nc3c4cc(Br)ccc4[nH]cc-3c2=O)cc1 | Non-Toxic
13 | O=c1c2c[nH]c3ccc(Br)cc3c-2nn1-c1ccc(F)cc1 | Toxic

system: Rattus norvegicus; test: Anxiolytic activity in Wistar rat assessed as increase in time spent on open arms at 0.5 mg/kg, ip administered 30 mins prior to testing measured for 5 mins by elevated plus-maze test; format: functional, organism-based; conditions: not given; summary of the method: as §1

Row | Compound | Activity
14 | COc1ccc(-n2nc3c4cc(Br)ccc4[nH]cc-3c2=O)cc1 | Active

system: Rattus norvegicus; test: Anxiolytic activity in Wistar rat assessed as time spent on open arms at 1 mg/kg, ip administered 30 mins prior to testing measured for 5 mins by elevated plus-maze test (reference value: 20%); format: functional; conditions: not given; summary of the method: as §1

Row | Compound | Activity [%]
15 | COc1ccc(-n2nc3c4cc(C)ccc4[nH]cc-3c2=O)cc1 | 50

system: Rattus norvegicus; test: Toxicity in Wistar rat assessed as change in locomotor activity at 1 mg/kg, ip administered 30 mins; format: organism-based; conditions: in vivo, 0.5 h; summary of the method: as §2

Row | Compound | Activity
16 | COc1ccc(-n2nc3c4cc(C)ccc4[nH]cc-3c2=O)cc1 | Non-Toxic
